Assay results from different studies.
KIT L576P: Mast/stem cell growth factor receptor Kit (KIT, Homo sapiens, UniProt P10721, L576P)
KIT: Mast/stem cell growth factor receptor Kit (KIT, Homo sapiens, UniProt P10721)
KIT D816H: Mast/stem cell growth factor receptor Kit (KIT, Homo sapiens, UniProt P10721, D816H)
KIT A829P: Mast/stem cell growth factor receptor Kit (KIT, Homo sapiens, UniProt P10721, A829P)
KIT V559D: Mast/stem cell growth factor receptor Kit (KIT, Homo sapiens, UniProt P10721, V559D)
KIT D816V: Mast/stem cell growth factor receptor Kit (KIT, Homo sapiens, UniProt P10721, D816V)
KIT autoinhibited: Mast/stem cell growth factor receptor Kit, autoinhibited (KIT, Homo sapiens, UniProt P10721)

| Compound | target | read-out | technique | concentration | remaining binding [%] |
| --- | --- | --- | --- | --- | --- |
| O=C(Nc1c[nH]nc1C(=O)NC1CCNCC1)c1cc(F)cc(F)c1 | KIT L576P | binding | competition with immobilised ligand | 1 µM | 100 |
| C[C@@H]1CN(c2ccc3ncc(-c4ccc5[nH]nc(C6CC6)c5c4)n3n2)C[C@H](C)O1 | KIT | binding | competition with immobilised ligand | 0.5 µM | 50 |
| CN(C)c1nccc(-c2cnn3ncccc23)n1 | Mast/stem cell growth factor receptor Kit (KIT, Homo sapiens, UniProt P10721, T670I/V559D) | binding | – | 1 µM | 100 |
| CC(C)(O)c1cncc(-c2nc3ccc(F)cc3n2C2CC2)c1 | KIT D816H | cell-free assay | competition with immobilised ligand | 1 µM | 100 |
| Nc1ncc2c(n1)-c1c([nH]c3ccc(C#CC4CC4)cc13)CCCC2 | KIT L576P | binding | competition with immobilised ligand | 1 µM | 100 |
| N[C@@H]1CCN(c2nccc(-c3cnn4ncccc34)n2)C1 | KIT | binding | – | 1 µM | 95 |
| C=CC(=O)N1CCC(C(=O)NCC(=O)N2CCN(c3nc(-c4cnc(N)nc4C(F)F)nc(N4CCOCC4)n3)CC2)CC1 | KIT L576P | binding | competition with immobilised ligand | 1 µM | 53 |
| O=C(NC[C@@H]1[C@H]2CN(C(=O)OCc3cc(C(F)(F)F)cc(C(F)(F)F)c3)C[C@@H]12)c1ccc2[nH]nnc2c1 | KIT | cell-free assay | competition with immobilised ligand | 1 µM | 89 |
| C[C@@H](c1ccc(-n2cnc3c(N)ncnc32)cc1)N1CCc2nn(C)c(Cc3ccccc3)c2C1=O | Mast/stem cell growth factor receptor Kit (KIT, Homo sapiens, UniProt P10721, V559D/V654A) | binding | competition with immobilised ligand | 0.1 µM | 78 |
| CN1CCN(c2ccc(Nc3nccc(-c4cccc([N+](=O)[O-])c4)n3)cc2C(F)(F)F)CC1 | KIT D816H | binding | – | 10 µM | 2.8 |
| COc1ncc2cc3ccccc3nc2c1C#N | KIT A829P | cell-free assay | competition with immobilised ligand | 5 µM | 100 |
| COc1cc(-c2cn(C3CCc4ccccc4N(CC(F)(F)F)C3=O)nn2)ccc1-n1ccc(C)n1 (stereo not drawn) | KIT L576P | cell-free assay | competition with immobilised ligand | 1 µM | 62 |
| Cc1cnc(Nc2ccc(C(=O)N3CCC(N4CCCC4)CC3)cc2)nc1-c1cc2ccccc2s1 | KIT V559D | binding | competition with immobilised ligand | 1 µM | 0.6 |
| CC(=O)N1CCC(c2ccc(C(=O)NC3=NCCN3)cc2C(F)(F)F)CC1 | KIT D816V | cell-free assay | competition with immobilised ligand | 1 µM | 91 |
| O=C(c1ccc(Nc2ncc(Cl)c(-c3ccc(Cl)s3)n2)cc1)N1CCC(N2CCCC2)CC1 | KIT L576P | binding | competition with immobilised ligand | 1 µM | 1.4 |
| CN(C)c1nccc(-c2cnc3ncccn23)n1 | KIT A829P | binding | – | 1 µM | 54 |
| Cn1nc(C(F)(F)F)cc1-c1cnc(N2CCc3cc(S(=O)(=O)Nc4c(F)cc(Cl)cc4F)cc(N4CCCC4=O)c32)nc1 | KIT D816H | cell-free assay | competition with immobilised ligand | 1 µM | 77 |
| O=C(NCCCN1CCOCC1)c1ccc(Nc2nccc(-c3cc4ccccc4s3)n2)cc1 | KIT autoinhibited | binding | competition with immobilised ligand | 1 µM | 76 |
| CN(C)c1ncc(F)c(-c2cnn3ncccc23)n1 | KIT V559D | binding | – | 1 µM | 91 |
| CCC(=O)N[C@@H]1CC[C@H](C(=O)N(C)c2ccc(-c3nc4ccccc4o3)cc2)C1 | KIT D816V | cell-free assay | competition with immobilised ligand | 1 µM | 89 |
| CC1CCCN1c1nccc(-c2cnn3ncccc23)n1 (stereo not drawn) | KIT A829P | binding | – | 1 µM | 89 |
| COc1cnc(Nc2cccc(S(N)(=O)=O)c2)nc1N1CCN(c2ccccc2)C(=O)C1 | KIT D816H | binding | competition with immobilised ligand | 1 µM | 55 |
| CN(CCCC(F)(F)F)c1nccc(-c2cnn3ncccc23)n1 | KIT autoinhibited | binding | – | 1 µM | 100 |
| C[C@H](c1ccc(F)cc1)N(Cc1cccc(C(=O)O)c1)C(=O)c1cnc2ccccc2c1 | KIT V559D | cell-free assay | competition with immobilised ligand | 1 µM | 92 |
